Laboratory results reported in ChEMBL document CHEMBL4308835, “Fluorine-Substituted Pyrrolo[2,3- d]Pyrimidine Analogues with Tumor Targeting via Cellular Uptake by Folate Receptor α and the Proton-Coupled Folate Transporter and Inhibition of de Novo Purine Nucleotide Biosynthesis” (J Med Chem, 2018).
The source made the active and inactive calls. No cut-off for these calls is given here.

Experiments:
IGROV-1 [1] = assay: Antiproliferative activity against FRalpha […] human IGROV1 KD4 cells after 96 hrs by Cell-Titer Blue assay; assay type: functional, cell-based; settings: IGROV-1, 96 h
A2780 = assay: Antiproliferative activity against human A2780 cells after 96 hrs by Cell-Titer Blue assay; assay type: functional, cell-based; settings: A2780, 96 h
[2] = Toxicity in NCR SCID mouse xenografted with human IGROV1 cells assessed as weight loss median nadir at 95 mg/kg, iv treated once daily for 4 days per week for 4 weeks starting from 3 days post implantation and measured at day 14 post last dose relative to control; assay type: organism-based; settings: in vivo
[3] = target: T1, Reduced folate transporter (Homo sapiens) (UniProt P41440); assay: Inhibition of human RFC2 expressed in human HeLa R1-11 cells assessed as reduction in [3H]MTX uptake at pH 7.2 at 1 uM measured over 2 mins relative to control; assay type: cell-based
T1 sequence (whole entry): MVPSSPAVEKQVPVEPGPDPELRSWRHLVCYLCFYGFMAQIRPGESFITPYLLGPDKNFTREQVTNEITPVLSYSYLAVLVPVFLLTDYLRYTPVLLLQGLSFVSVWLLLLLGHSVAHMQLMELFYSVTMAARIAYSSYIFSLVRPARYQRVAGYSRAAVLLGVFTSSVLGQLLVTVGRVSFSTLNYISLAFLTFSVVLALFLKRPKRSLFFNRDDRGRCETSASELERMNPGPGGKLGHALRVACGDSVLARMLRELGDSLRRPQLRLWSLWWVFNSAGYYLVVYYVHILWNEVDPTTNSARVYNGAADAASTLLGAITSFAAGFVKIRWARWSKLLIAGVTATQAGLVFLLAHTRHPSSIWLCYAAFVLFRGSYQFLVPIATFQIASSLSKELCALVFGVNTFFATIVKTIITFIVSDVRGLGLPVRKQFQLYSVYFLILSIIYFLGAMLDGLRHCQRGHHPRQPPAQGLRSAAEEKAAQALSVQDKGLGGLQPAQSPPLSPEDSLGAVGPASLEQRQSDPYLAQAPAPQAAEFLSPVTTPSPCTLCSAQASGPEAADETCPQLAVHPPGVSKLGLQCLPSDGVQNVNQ

[4] = Toxicity in NCR SCID mouse xenografted with human IGROV1 cells assessed as weight loss median nadir at 95 mg/kg, iv treated once daily for 4 days per week for 4 weeks starting from 3 days post implantation and measured at day 18 post last dose relative to control; assay type: organism-based; settings: in vivo
IGROV-1 [5] = assay: Antiproliferative activity against human IGROV1 cells harboring non targeted control shRNA sequence after 96 hrs by Cell-Titer Blue assay; assay type: functional, cell-based; settings: IGROV-1, 96 h
[6] = target: T2, Proton-coupled folate transporter (Homo sapiens) (UniProt Q96NT5); assay: Inhibition of human PCFT expressed in Chinese hamster R2/PCFT4 cells assessed as reduction in [3H]MTX uptake at pH 5.5 at 1 to 10 uM measured over 2 mins; assay type: cell-based
T2 sequence (whole entry): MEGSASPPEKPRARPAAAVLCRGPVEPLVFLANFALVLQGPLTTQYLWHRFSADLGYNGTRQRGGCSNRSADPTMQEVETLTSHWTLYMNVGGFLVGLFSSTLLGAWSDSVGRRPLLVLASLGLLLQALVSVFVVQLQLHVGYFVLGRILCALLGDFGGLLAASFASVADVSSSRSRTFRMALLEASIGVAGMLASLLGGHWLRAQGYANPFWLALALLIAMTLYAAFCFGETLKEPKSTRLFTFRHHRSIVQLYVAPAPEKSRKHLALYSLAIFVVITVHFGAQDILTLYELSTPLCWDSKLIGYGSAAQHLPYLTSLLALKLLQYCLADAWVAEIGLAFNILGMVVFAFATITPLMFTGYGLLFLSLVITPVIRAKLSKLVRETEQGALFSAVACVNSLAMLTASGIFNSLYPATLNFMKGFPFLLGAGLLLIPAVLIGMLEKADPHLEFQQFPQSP

[7] = target: T1, Reduced folate transporter (Homo sapiens); assay: Inhibition of human RFC2 expressed in human HeLa R1-11 cells assessed as reduction in [3H]MTX uptake at pH 7.2 at 10 uM measured over 2 mins relative to control; assay type: cell-based
IGROV-1 [8] = assay: Anticlonogenic activity against human IGROV1 cells incubated for 24 hrs followed by compound wash out and measured after 10 days by methylene blue staining-based assay; assay type: functional, cell-based
How it was run: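 IGROV1 cells plated in folate-free RPMI 1640 (pH 7.2), 10% dialyzed FBS, 25 nM LCV. After 24 h adherence, exposed to drug (0–20 μM) for 24 h at pH 6.8 (25 mM PIPES/25 mM HEPES). Washed, then grown drug-free at pH 7.2 (100 mM HEPES) with 25 nM LCV for up to 10 days at 37 °C. Colonies stained with methylene blue and counted electronically. Values normalized to vehicle controls. Triplicate experiments.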

[9] = target: T2, Proton-coupled folate transporter (Homo sapiens); assay: Inhibition of human PCFT expressed in Chinese hamster R2/PCFT4 cells assessed as reduction in [3H]MTX uptake at pH 5.5 at 1 uM measured over 2 mins relative to control; assay type: cell-based
IGROV-1 [10] = assay: Antiproliferative activity against human IGROV1 cells at 1 to 1000 nM in presence of 320 uM AICA after 96 hrs by Cell-Titer Blue assay; assay type: functional, cell-based
How it was run: (§1)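 IGROV1 cells, 2000/well, in folate-free RPMI 1640 with 10% dialyzed FBS, L-glutamine, 25 nM LCV. A range of drug concentrations was given with thymidine (10 μM), adenosine (60 μM) or AICA (320 μM) added. After 96 h, proliferation was measured by Cell-Titer Blue fluorescence. At least triplicate experiments.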

[11] = Antiproliferative activity in Chinese hamster R2 cells deficient in RFC, PCFT, and FRalpha assessed as reduction in cell growth after 96 hrs by Cell-Titer Blue assay; assay type: cell-based; settings: Cricetulus griseus, R2, 96 h
[12] = target: Folate receptor alpha (Homo sapiens) (UniProt P15328); assay: Displacement of [3H]folic acid from human FRalpha expressed in Chinese hamster RT16 cells at 10 to 1000 nM after 15 mins; assay type: cell-based
Sequence of Folate receptor alpha (Homo sapiens) (P15328 25-234 limits assumed): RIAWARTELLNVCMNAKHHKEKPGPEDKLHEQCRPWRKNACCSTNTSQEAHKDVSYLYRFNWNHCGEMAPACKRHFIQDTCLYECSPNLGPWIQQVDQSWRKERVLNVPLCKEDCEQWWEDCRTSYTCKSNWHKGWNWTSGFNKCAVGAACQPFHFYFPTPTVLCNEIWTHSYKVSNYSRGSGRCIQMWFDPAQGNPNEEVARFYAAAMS
How it was run: (§2)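 RT16 (FRα) or D4 (FRβ) CHO cells at ~80% confluence were washed with PBS at 4 °C, then with pH 3.5 acetate buffer to strip bound folate, then HEPES-buffered saline pH 7.4. Cells were incubated with 50 nM [³H]folic acid plus competitor (10–1000 nM) for 15 min at 4 °C, washed, and solubilized in NaOH. Bound radioactivity was normalized to protein.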

IGROV-1 [13] = assay: Antiproliferative activity against human IGROV1 cells at 1 to 1000 nM in presence of 60 uM adenosine after 96 hrs by Cell-Titer Blue assay; assay type: functional, cell-based; how it was run: as §1
[14] = target: T2, Proton-coupled folate transporter (Homo sapiens); assay: Inhibition of human PCFT expressed in Chinese hamster R2/PCFT4 cells assessed as reduction in [3H]MTX uptake at pH 5.5 at 10 uM measured over 2 mins relative to control; assay type: cell-based
IGROV-1 [15] = assay: Antiproliferative activity against wild type human IGROV1 cells after 96 hrs by Cell-Titer Blue assay; assay type: functional, cell-based; settings: IGROV-1, 96 h
[16] = target: T3, Proton-coupled folate transporter (Homo sapiens, UniProt Q96NT5); assay: Inhibition of human PCFT expressed in Chinese hamster R2/PCFT4 cells assessed as reduction in [3H]MTX uptake at pH 5.5 measured over 2 mins by Dixon plot analysis; assay type: cell-based
T3 sequence (Q96NT5 whole entry): T2 sequence (whole entry)
How it was run: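 Competitor concentrations ranged from 0.05 to 0.5 μM. Ki was obtained by Dixon plot. Mean ± SE of four independent experiments.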

IGROV-1 [17] = assay: Antiproliferative activity against human IGROV1 cells at 1 to 1000 nM in presence of 10 uM thymidine after 96 hrs by Cell-Titer Blue assay; assay type: functional, cell-based; how it was run: as §1
[18] = Toxicity in NCR SCID mouse xenografted with human IGROV1 cells assessed as weight loss median nadir at 95 mg/kg, iv treated once daily for 4 days per week for 4 weeks starting from 3 days post implantation and measured after conclusion of therapy; assay type: organism-based; settings: in vivo
How it was run: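 Female ICR SCID mice, 10 weeks old, kept on a folate-deficient diet for 14 days before bilateral subcutaneous IGROV1 implants; a control cohort was fed folate-replete chow. Randomized at 5 mice/group. […] Tumors measured twice weekly; body weights recorded daily.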

IGROV-1 [19] = assay: Antiproliferative activity against FRalpha […] human IGROV1 KD10 cells after 96 hrs by Cell-Titer Blue assay; assay type: functional, cell-based; settings: IGROV-1, 96 h
Homo sapiens [20] = organism: Homo sapiens; assay: Selectivity ratio of IC50 for human RFC2 expressed in human HeLa R1-11 cells to IC50 for human FR2 expressed in human HeLa R1-11 cells; assay type: cell-based
Homo sapiens [21] = organism: Homo sapiens; assay: Selectivity ratio of IC50 for human RFC2 expressed in human HeLa R1-11 cells to IC50 for human PCFT4 expressed in human HeLa R1-11 cells; assay type: cell-based
[22] = target: T4, Trifunctional purine biosynthetic protein adenosine-3 (Homo sapiens, UniProt P22102); assay: Inhibition of GARFTase in human IGROV1 cells assessed as decrease in incorporation of [14C(U)glycine into [14C]formyl GAR formation after 24 hrs; assay type: cell-based
T4 sequence (P22102 whole entry): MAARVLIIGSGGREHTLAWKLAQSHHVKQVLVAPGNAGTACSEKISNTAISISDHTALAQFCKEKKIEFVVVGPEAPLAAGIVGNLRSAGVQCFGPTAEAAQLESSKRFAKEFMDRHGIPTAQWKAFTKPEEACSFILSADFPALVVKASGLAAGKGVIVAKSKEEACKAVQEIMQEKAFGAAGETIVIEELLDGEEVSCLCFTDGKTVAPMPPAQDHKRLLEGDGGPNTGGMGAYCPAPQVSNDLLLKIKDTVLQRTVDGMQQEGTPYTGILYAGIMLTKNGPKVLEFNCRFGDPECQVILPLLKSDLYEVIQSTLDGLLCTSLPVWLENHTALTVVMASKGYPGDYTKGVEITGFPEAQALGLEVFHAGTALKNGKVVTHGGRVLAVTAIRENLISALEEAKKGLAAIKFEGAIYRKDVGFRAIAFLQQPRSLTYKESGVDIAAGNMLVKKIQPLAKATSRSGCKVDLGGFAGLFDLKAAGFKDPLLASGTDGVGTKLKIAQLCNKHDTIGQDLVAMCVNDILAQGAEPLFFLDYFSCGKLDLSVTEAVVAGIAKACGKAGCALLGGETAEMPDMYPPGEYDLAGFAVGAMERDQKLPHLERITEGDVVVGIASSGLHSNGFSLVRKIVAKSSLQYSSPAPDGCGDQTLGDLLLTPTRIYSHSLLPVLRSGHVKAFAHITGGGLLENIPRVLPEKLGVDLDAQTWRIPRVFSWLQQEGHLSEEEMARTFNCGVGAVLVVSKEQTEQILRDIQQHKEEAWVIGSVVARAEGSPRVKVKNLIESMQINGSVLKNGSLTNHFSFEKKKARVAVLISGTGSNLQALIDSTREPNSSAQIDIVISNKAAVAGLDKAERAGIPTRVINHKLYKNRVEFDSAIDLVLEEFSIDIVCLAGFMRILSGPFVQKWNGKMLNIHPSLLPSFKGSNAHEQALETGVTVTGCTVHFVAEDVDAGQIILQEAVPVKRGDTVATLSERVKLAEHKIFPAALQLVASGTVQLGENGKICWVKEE

[23] = Binding affinity to human PCFT expressed in Chinese hamster R2/PCFT4 cells assessed as antiproliferative activity measured as reduction in cell growth after 96 hrs by Cell-Titer Blue assay
[24] = target: T1, Reduced folate transporter (Homo sapiens); assay: Inhibition of human RFC2 expressed in human HeLa R1-11 cells assessed as reduction in [3H]MTX uptake at pH 7.2 at 10 uM measured over 2 mins relative to control
[25] = Binding affinity to human RFC expressed in Chinese hamster PC43-10 cells assessed as antiproliferative activity measured as reduction in cell growth after 96 hrs by Cell-Titer Blue assay
[26] = target: Folate receptor beta (Homo sapiens) (UniProt P14207); assay: Displacement of [3H]folic acid from human FRbeta expressed in Chinese hamster D4 cells at 10 to 1000 nM after 15 mins; assay type: cell-based; how it was run: as §2
Sequence of Folate receptor beta (Homo sapiens) (P14207 17-230 limits assumed): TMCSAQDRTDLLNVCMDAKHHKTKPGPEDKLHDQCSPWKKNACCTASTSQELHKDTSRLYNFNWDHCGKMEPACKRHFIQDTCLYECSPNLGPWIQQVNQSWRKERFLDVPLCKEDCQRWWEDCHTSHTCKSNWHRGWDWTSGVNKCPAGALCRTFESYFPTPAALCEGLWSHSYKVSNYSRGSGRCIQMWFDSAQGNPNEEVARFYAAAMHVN

Structure (SMILES)	IC50 (IGROV-1 [1]) [nM]	IC50 (A2780) [nM]	inhibition [3]	IC50 (IGROV-1 [5]) [nM]	inhibition [6]	inhibition [7]	inhibition [9]	IC50 [11] [nM]	inhibition [12]	inhibition [14]	IC50 (IGROV-1 [15]) [nM]	Ki [16] [nM]	IC50 (IGROV-1 [19]) [nM]	IC50 [22] [nM]	other results
Nc1nc2[nH]c(CCCCc3csc(C(=O)N[C@@H](CCC(=O)O)C(=O)O)c3F)cc2c(=O)[nH]1	138	3.11	inactive	1.79	Active	inactive	60 to 85%	> 1000	Active	90 to 95%	1.9	250	66.9		Activity [2]: 15.7%; Activity [4]: 12.1%; IC50 (IGROV-1 [8]): 200 nM; Activity (IGROV-1 [10]): inactive; Activity (IGROV-1 [13]): inactive; Activity (IGROV-1 [17]): Active; Activity [18]: Non-Toxic
Nc1nc2[nH]c(CCCc3ccc(C(=O)N[C@@H](CCC(=O)O)C(=O)O)c(F)c3)cc2c(=O)[nH]1	41	2.14	inactive	1.14	Active	inactive	60 to 85%	140		90 to 95%	1.67	260	19.2	1 to 2.5	Ratio IC50 (Homo sapiens [20]): 97; Ratio IC50 (Homo sapiens [21]): 92
Nc1nc2[nH]c(CCCc3csc(C(=O)N[C@@H](CCC(=O)O)C(=O)O)c3)cc2c(=O)[nH]1	80.5	21.7		12.8	Active	< 30%	Active	355	Active	Active	12.1	280	30.3	1	IC50 [23]: 5.4 nM; inhibition [24]: < 30%; IC50 [25]: 197 nM; inhibition [26]: Active
